Laboratory results as given in paper PMC8217219 (Bone, 2021).

Legend:
[1] = system: MC3T3 cells; test: Hoechst staining; format: cell-based; details: subconfluent MC3T3 cells, 100μM, 3 days
Method in brief: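 Subconfluent, proliferating MC3T3-E1 (sc4) cells were exposed to test compound at 1, 10 or 100 μM for 3 days. Cells were washed with PBS, covered with 0.1X Tris-EDTA, frozen at −80°C for at least 2 h and thawed at room temperature. They were then stained 15 min in the dark with Hoechst 33258 (0.5 μg/ml in 0.3 M NaCl, 5 mM Tris, pH 8.0). Fluorescence was read at 340/460 and fit to a DNA standard curve. Values were normalized to DMSO control (1:100 dilution); n = 3.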

[2] = system: MC3T3 cells; test: Live/Dead cytotoxicity assay; format: cell-based; details: subconfluent MC3T3 cells, 100μM, 3 days
Method in brief: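 Viability was scored in subconfluent MC3T3-E1 (sc4) cultures after 3 days with test compound at 1, 10 or 100 μM. Medium was removed and cells were incubated 20 min with calcein-AM and ethidium homodimer-1 in PBS. Live-cell fluorescence was read at 465/540 nm. Values were normalized to DMSO-treated control (1:100 dilution).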

[3] = system: MC3T3 cells; test: RT-qPCR of osteogenic genes; format: cell-based, mouse; details: for osteogenic markers (mRNA) / expression of bone-related genes: 5μM; for expression of bone-related genes: combined with Ezh2 siRNA knockdown, days five and ten
[4] = system: H3K27me3; test: Western blot of cellular H3K27me3 levels; format: cell-based, mouse; details: MC3T3 cells, single dose 1μM, 24 hour treatment, relative to Gapdh
[5] = system: MC3T3 cells; test: Alizarin red staining; format: cell-based, mouse; details: for osteogenic boosting (calcium deposition, alizarin red) / mineralization (alizarin red staining, percent coverage area): 5μM, day 18; for osteogenic boosting (calcium deposition, alizarin red): Ezh2 overexpressing MC3T3 cells; for mineralization (alizarin red staining, percent coverage area): control MC3T3 cells (empty vector)
[6] = system: MC3T3 cells; test: MTS metabolic activity assay; format: cell-based; details: subconfluent MC3T3 cells, 10μM, 3 days
Method in brief: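 Subconfluent MC3T3-E1 (sc4) cells were given test compound at 1, 10 or 100 μM for 3 days. The MTS reagent was used per kit protocol and absorbance was read at 490 nm. Metabolic activity was expressed relative to DMSO-treated control (1:100 dilution).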

[7] = system: MC3T3 cells; test: Alkaline phosphatase; format: cell-based, mouse; details: day six; for alkaline phosphatase (Alpl) enzymatic activity: MC3T3 cells, optimal doses (40μM CPI-169, 5μM all others), vs vehicle
[8] = cited from earlier work
[9] = MC3T3 cell differentiation, day ten
[10] = MC3T3 cells overexpressing Ezh2, day ten
[11] = 5μM day two to five, combined with Ezh2 siRNA knockdown, day 24

Cc1cc(C)c(CN2CCc3c(Cl)cc(-c4c(C)noc4C)c(Cl)c3C2=O)c(=O)[nH]1 [PF-06726304]
cell numbers (Hoechst staining) [1]: significant reductions | fraction of living cells (live/dead staining) [2]: significant reductions

CCN(c1cc(-c2ccc(CN3CCOCC3)cc2)cc(C(=O)NCc2c(C)cc(C)[nH]c2=O)c1C)C1CCOCC1 [EPZ-6438]
osteogenic markers (mRNA) [3, 9]: highly effective at increasing osteogenic markers | osteogenic markers (mRNA) [3, 10]: not when cells overexpress Ezh2 | expression of bone-related genes [3]: co-stimulates expression of bone-related genes | reduction in H3K27me3 [4]: > 5 fold | alizarin red staining compared with GSK126 co-treatment ([5]; 5μM combined with Ezh2 siRNA, day 24): more robust staining | ECM mineralization (alizarin red) [5, 11]: enhances ECM mineralization | osteogenic boosting (calcium deposition, alizarin red) [5]: not observed | mineralization (alizarin red staining, percent coverage area) [5]: accelerated mineralization and more intense alizarin red staining | cell numbers (Hoechst staining) [1]: significant reductions | metabolic activity (MTS) [6]: less harmful to metabolic cell activity | fraction of living cells (live/dead staining) [2]: significant reductions

CCCc1cc(C)[nH]c(=O)c1CNC(=O)c1cc(-c2ccc(N3CCN(C(C)C)CC3)nc2)cc2c1cnn2C(C)C [UNC1999]
reduction in H3K27me3 [4]: > 5 fold | ECM mineralization (alizarin red) ([5]; MC3T3 cells, optimal doses for first six days, day 24 and day 28): except UNC1999 | alkaline phosphatase (Alpl) enzymatic activity [7]: except for UNC1999 | cell numbers (Hoechst staining) [1]: significant reductions | fraction of living cells (live/dead staining) [2]: significant reductions

CCS(=O)(=O)N1CCC([C@@H](C)n2c(C)c(C(=O)NCc3c(OC)cc(C)[nH]c3=O)c3ccccc32)CC1 [CPI-169]
optimal dose ([5]; MC3T3 cells, 2X dose, from alizarin red quantitation (Fig. 4, red arrows)): 40 µM | alkaline phosphatase (Alpl) enzymatic activity [7]: ~three fold stimulation | cell numbers (Hoechst staining) [1]: not observed | fraction of living cells (live/dead staining) [2]: not observed

CCC(CC)n1ccc2c(C(=O)NCc3c(C)cc(C)[nH]c3=O)cc(C#N)cc21 [EI1]
reduction in H3K27me3 [4]: 2–3 fold | cell numbers (Hoechst staining) [1]: not observed | metabolic activity (MTS) [6]: less harmful to metabolic cell activity | fraction of living cells (live/dead staining) [2]: not observed

CC[C@H](C)n1cc(C)c2c(C(=O)NCc3c(C)cc(C)[nH]c3=O)cc(-c3ccc(N4CCNCC4)nc3)cc21 [GSK126]
osteogenic markers (mRNA) [3, 9]: highly effective at increasing osteogenic markers | osteogenic markers (mRNA) [3, 10]: not when cells overexpress Ezh2 | expression of bone-related genes [3]: co-stimulates expression of bone-related genes | reduction in H3K27me3 [4]: 2–3 fold | adverse effects in other tissues and organs (e.g., spleen, liver) ([8]; adult mice (8–12 weeks) ref 29): no adverse effects | bone anabolic effect ([8]; adult mice (8–12 weeks) ref 29): modestly bone anabolic | bone accrual ([8]; normal and ovariectomized mice ref 29): effective for stimulation of bone accrual | ECM mineralization (alizarin red) [5, 11]: enhances ECM mineralization | osteogenic boosting (calcium deposition, alizarin red) [5]: not observed | mineralization (alizarin red staining, percent coverage area) [5]: accelerated mineralization and more intense alizarin red staining | cell numbers (Hoechst staining) [1]: significant reductions | fraction of living cells (live/dead staining) [2]: significant reductions

Cc1cc(C)c(CNC(=O)c2cc(-c3ccc(N4CCN(C)CC4)nc3)cc3c2c(C)cn3C(C)C)c(=O)[nH]1 [GSK503]
reduction in H3K27me3 [4]: > 5 fold | cell numbers (Hoechst staining) [1]: significant reductions | fraction of living cells (live/dead staining) [2]: significant reductions

C[S+](C)[O-] [DMSO, dimethyl sulfoxide]
mRNA levels of osteoblast differentiation markers (Alpl, Sp7, Ibsp, Phospho1) ([3]; 0.05% DMSO or 0.4% DMSO vs no DMSO, osteogenic medium, six days): significantly elevated | expression of late marker Bglap ([3]; DMSO 0.05% or 0.4% in osteogenic media, day ten): did not show compelling changes | Alpl enzymatic activity ([7]; low (0.05%) and high (0.4%) doses vs osteogenic medium (OM)): enhance Alpl enzymatic activity
